What all share (type): functional, cell-based
Test [1] can be described thus: Cytotoxicity against human HL60 cells assessed as cell viability after 72 hrs by CCK cell proliferation assay. The following applies: HL-60, 72 h. Put shortly:
(§1)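 Cells plated at 3,000–5,000 per well; dosing began 24 h after plating, using a rising concentration series. After 72 h, cell counting kit reagent added and incubation continued 1–4 h. Viable cells read as OD at 450 nm. Inhibition rate = (1 − OD treated/OD control) × 100%. Wells in triplicate, each compound tested three times; IC50 is the mean of three independent experiments.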

The next test deals with C6. In words: Cytotoxicity against rat C6 cells assessed as cell viability after 72 hrs by CCK cell proliferation assay. The following applies: C6, 72 h. Put shortly: as §1
In a further test the test system is MCF7. Kind of test: Cytotoxicity against human MCF7 cells assessed as cell viability after 72 hrs by CCK cell proliferation assay. The following applies: MCF7, 72 h. Put shortly:
as §1

The nature of test [2]: Cytotoxicity against human SUM159 cells assessed as cell viability after 72 hrs by CCK cell proliferation assay. The following applies: SUM-159-PT. Put shortly: as §1

Broadly, the IC50 is the midpoint of a concentration-inhibition curve.

With `C=C1C(=O)O[C@H]2[C@@H]1CC/C(C)=C/CC[C@@]1(C)O[C@@H]21`, the half-inhibitory concentration (IC50) in test [1] turned out to be 2900 nM; with C6 it was 24 µM; with MCF7 it was 17.6 µM; in test [2], 12.3 µM.

Take `C=C1C(=O)O[C@H]2[C@H]1CC/C(C)=C\CC[C@@]1(C)O[C@@H]21`: the IC50 in test [1] is 1200 nM; with C6, 3.9 µM; with MCF7, 5.9 µM; in test [2], 7.7 µM.

`C=C1C(=O)O[C@H]2[C@@H]1CC/C(C)=C\CC[C@@]1(C)O[C@@H]21`: the IC50 in test [1] came to 4200 nM; in the test on C6, 41.8 µM; with MCF7, 13 µM; in test [2] it was 3.5 µM.

`C=C1C(=O)O[C@@H]2C3O[C@]3(C)CC/C=C(\C)CC[C@@H]12` (stereo partly specified): the IC50 is 2500 nM in test [1], 6.6 µM with C6, 6.9 µM in the test on MCF7 and 10.3 µM in test [2].

Values taken from ChEMBL document CHEMBL3351257, “Total syntheses of parthenolide and its analogues with macrocyclic stereocontrol” (J Med Chem, 2014).
